ChEMBL document CHEMBL4392853, “Characterising covalent warhead reactivity” (Bioorg Med Chem, 2019)
Activity calls are given as the source filed them. The rule behind the calls is not given here.

Experiments:
[1] = Reversible drug reactivity against cysteine in PBS buffer by NMR assay
Procedure, shortened: (§1)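 Warhead reactivity toward cysteine was tracked by NMR, measuring the amount of warhead remaining in solution over time. Cysteine was used at 10x the warhead concentration, giving pseudo-first-order conditions. The rate constant is the gradient of the fitted line. Runs were at pH 7.4 and also at pH 9.8. Two warheads were run in triplicate and averaged; the others were run once.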

[2] = Drug reactivity against cysteine in PBS buffer by NMR assay; procedure, shortened: as §1
[3] = Drug reactivity against serine in PBS buffer by NMR assay
Procedure, shortened: (§2)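 NMR time-course following the warhead in solution with serine, with the amino acid at 10x the warhead concentration (pseudo-first-order). Run at pH 7.4. The rate constant was taken from the gradient of the line. Single determinations.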

[4] = Reversible drug reactivity against serine in PBS buffer by NMR assay; procedure, shortened: as §2
[5] = Drug reactivity against cysteine in PBS buffer assessed as rate constant by NMR assay
Procedure, shortened: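 Warhead reacted in solution with cysteine held at 10x the warhead concentration, giving pseudo-first-order kinetics. Remaining warhead was followed over time by NMR, and the rate constant was taken from the gradient of the line. Runs were at pH 7.4 and also at pH 9.8. Two warheads were run in triplicate and averaged; all others were run once.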

[6] = Drug reactivity against cysteine in PBS buffer assessed as half life by NMR assay
[7] = Irreversible drug reactivity against serine in PBS buffer by NMR assay; procedure, shortened: as §2
[8] = Irreversible drug reactivity against cysteine in PBS buffer by NMR assay; procedure, shortened: as §1

| SMILES | Activity [1] | Activity [2] | Activity [3] | Activity [4] | K [5] | T1/2 [6] [min] | Activity [7] | Activity [8] |
| --- | --- | --- | --- | --- | --- | --- | --- | --- |
| OB1OCc2ccccc21 | Active | inactive | inactive | Active |  |  |  |  |
| C=CC(=O)c1ccccc1 | Active | Active | Active | Active |  |  |  |  |
| C=CC(=O)Nc1ccccc1 | Active | Active | Active | Active | 8.38 ×10⁻⁵ /s |  |  |  |
| CN(C)C/C=C/C(=O)Nc1ccccc1 | Active | Active | Active | Active |  |  |  |  |
| O=S(=O)(F)c1ccccc1 |  | Active | Active |  |  |  |  |  |
| N#Cc1ccccn1 | Active | inactive | inactive | Active |  |  |  |  |
| COC(=O)Nc1ccccc1 |  | Active | Active |  |  |  |  |  |
| C=CS(=O)(=O)Nc1ccccc1 | Active | Active | Active | Active | 6.73 ×10⁻⁴ /s | 17.2 |  |  |
| O=C1CC(c2ccccc2)N1 (stereo not drawn) |  | inactive | inactive |  |  |  | Active | Active |
| C#CC(=O)c1ccccc1 | Active | Active | Active | Active |  |  |  |  |
| O=C1CCN1c1ccccc1 |  | inactive | inactive |  |  |  | Active | Active |
| N#Cc1ncccn1 | Active | Active | Active | Active |  |  |  |  |
| c1ccc(C2CO2)cc1 (stereo not drawn) | Active | Active | Active | Active |  |  |  |  |
| O=C(c1ccccc1)C(F)(F)F | Active | inactive | inactive | Active |  |  |  |  |
| N#Cc1ccccc1 | Active | inactive | inactive | Active |  |  |  |  |
| CC1(C)S[C@@H]2[C@H](N)C(=O)N2[C@H]1C(=O)O |  | inactive | inactive |  |  |  | Active | Active |
